Experimental data: ChEMBL document CHEMBL5370587, “Fungal Anthraquinone Photoantimicrobials Challenge the Dogma of Cationic Photosensitizers” (J Nat Prod, 2023)

Key:
T-24 [1] = assay: Phototoxicity against human T24 cells assessed as reduction in cell growth preincubated with compound for 24 hrs under dark condition and measured after 48 hrs by SRB assay; type: functional, cell-based; conditions: T-24, light or radiation study
Procedure, shortened: (§1)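 Dark control plate processed the same way: cells (A549 2000, AGS 2500, T24 1500 per well) in Opti-MEM with 2.4% FCS, dosed at 25.0−0.3 μM 24 h after seeding. Medium renewed after 24 h, then 48 h further at 37 °C, 5% CO2 without light. SRB read-out at 540 nm after TCA fixation. EC50 with 95% CI from variable-slope fit.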

AGS [2] = assay: Phototoxicity against human AGS cells assessed as reduction in cell growth preincubated with compound for 24 hrs under dark condition and measured after 48 hrs by SRB assay; type: functional, cell-based; conditions: light or radiation study; procedure, shortened: as §1
A549 [3] = assay: Phototoxicity against human A549 cells assessed as reduction in cell growth preincubated with compound for 24 hrs under dark condition and measured after 48 hrs by SRB assay; type: functional, cell-based; conditions: A549, light or radiation study; procedure, shortened: as §1
Candida albicans [4] = assay: Antifungal activity against Candida albicans 501670 assessed as reduction in microbial growth preincubated for 60 mins under dark condition followed by 428 to 530 nm light irradiation and measured after 20 to 24 hrs by muller hinton broth based dilution assay; type: functional; conditions: Candida albicans, 501670, light or radiation study; in the assay text read “RPMI-1640” for “muller hinton broth”; time 21-25 hrs
Procedure, shortened: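 Yeast set to 0.5 McFarland (530 nm), diluted 1:10 in double-strength RPMI-1640 to (0.5−2.5) × 10⁵ CFU/mL. Irradiated at H = 30 J/cm² after 60 min dark preincubation, then kept dark at 37 °C for 20−24 h. Growth inhibition by turbidity versus growth control, blanks subtracted. ≥10 concentrations in biological triplicate.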

Staphylococcus aureus [5] = assay: Antibacterial activity against Staphylococcus aureus DSM1104 assessed as reduction in microbial growth preincubated for 60 mins under dark condition followed by 428 to 530 nm light irradiation and measured after 20 to 24 hrs by muller hinton broth based dilution assay; type: functional; conditions: DSM1104, light or radiation study, time 21-25 hrs
Procedure, shortened: (§2)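 Bacterial inoculum set to 0.5 McFarland (600 nm) and diluted 1:50 in Müller-Hinton broth to (2–8) × 10⁵ CFU/mL. After 60 min dark preincubation the plate received H = 30 J/cm² from LED panels (468±27, 519±33, 478±22 or 523±33 nm). Incubated at 37 °C in the dark for 20−24 h. Turbidity read against growth control, blanks subtracted. ≥10 concentrations, biological triplicate.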

Candida albicans [6] = assay: Antifungal activity against Candida albicans 501670 assessed as reduction in microbial growth preincubated for 60 mins under dark condition and measured after 20 to 24 hrs at room temperature by RPMI-1640 based dilution assay
A549 [7] = assay: Phototoxicity against human A549 cells assessed as reduction in cell growth preincubated with compound for 24 hrs followed by blue light irradiation at 468 nm for 7 mins 30 sec and measured after 48 hrs by SRB assay; type: functional, cell-based; conditions: A549, light or radiation study
Procedure, shortened: (§3)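 Cells (A549 2000, AGS 2500, T24 1500 per well) seeded in Opti-MEM with 2.4% FCS. After 24 h, treated with 25.0−0.3 μM (six levels). After another 24 h, medium was replaced and cells got blue light (468±27 nm, 9.3 J/cm²). Held 48 h at 37 °C, 5% CO2, then TCA-fixed and SRB-stained, read at 540 nm. EC50 from variable-slope fit with 95% CI.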

AGS [8] = assay: Phototoxicity against human AGS cells assessed as reduction in cell growth preincubated with compound for 24 hrs followed by blue light irradiation at 468 nm for 7 mins 30 sec and measured after 48 hrs by SRB assay; type: functional, cell-based; conditions: light or radiation study; procedure, shortened: as §3
Escherichia coli [9] = assay: Antibacterial activity against Escherichia coli DSM1103 assessed as reduction in microbial growth preincubated for 60 mins under dark condition followed by 428 to 530 nm light irradiation and measured after 20 to 24 hrs by muller hinton broth based dilution assay; type: functional; conditions: DSM1103, light or radiation study, time 21-25 hrs; procedure, shortened: as §2
Escherichia coli [10] = assay: Antibacterial activity against Escherichia coli DSM1103 assessed as reduction in microbial growth preincubated for 60 mins under dark condition and measured after 20 to 24 hrs at room temperature by muller hinton broth based dilution assay; type: functional; conditions: time 20-24 hrs
Procedure, shortened: (§4)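 Bacteria grown overnight at 37 °C for 15−18 h in the dark, then set to 0.5 McFarland (read at 600 nm) and diluted 1:50 in Müller-Hinton broth to (2–8) × 10⁵ CFU/mL. Dark plate held at room temperature, then incubated at 37 °C. After 20−24 h, turbidity was read against the untreated growth control, with blanks subtracted. Compounds tested at ≥10 concentrations in biological triplicate.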

Staphylococcus aureus [11] = assay: Antibacterial activity against Staphylococcus aureus DSM1104 assessed as reduction in microbial growth preincubated for 60 mins under dark condition and measured after 20 to 24 hrs at room temperature by muller hinton broth based dilution assay; type: functional; conditions: time 20-24 hrs; procedure, shortened: as §4
T-24 [12] = assay: Phototoxicity against human T24 cells assessed as reduction in cell growth preincubated with compound for 24 hrs followed by blue light irradiation at 468 nm for 7 mins 30 sec and measured after 48 hrs by SRB assay; type: functional, cell-based; conditions: T-24, light or radiation study; procedure, shortened: as §3
AGS [13] = assay: Phototoxicity against human AGS cells assessed as reduction in cell growth preincubated with compound for 24 hrs followed by green light irradiation at 519 nm for 22 mins 23 sec and measured after 48 hrs by SRB assay; type: functional, cell-based; conditions: light or radiation study
Procedure, shortened: (§5)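 Cells (A549 2000, AGS 2500, T24 1500 per well) seeded in Opti-MEM with 2.4% FCS and dosed 24 h later at six concentrations, 25.0−0.3 μM. After a further 24 h, fresh medium was added and cells got green light (519±33 nm, 30.0 J/cm²). Then 48 h at 37 °C, 5% CO2. Read-out by TCA fixation, SRB stain and absorbance at 540 nm. EC50 from Hill fit with 95% CI.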

Staphylococcus aureus [14] = assay: Antibacterial activity against Staphylococcus aureus DSM1104 assessed as reduction in microbial growth preincubated for 60 mins under dark condition followed by 530 nm light irradiation and measured after 20 to 24 hrs by muller hinton broth based dilution assay; type: functional; conditions: DSM1104, light or radiation study, time 21-25 hrs
Procedure, shortened: (§6)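 PhotoMIC (modified EUCAST broth microdilution): 0.5 McFarland suspensions diluted 1:50 in Mueller-Hinton broth (bacteria, 2–8 × 10⁵ CFU/mL) or 1:10 in double-strength RPMI-1640 (yeast, 0.5–2.5 × 10⁵ CFU/mL); ≥10 concentrations, biological triplicates; 60 min dark preincubation, then 30 J/cm² irradiation or dark duplicate plate; 37 °C, 20–24 h; turbidity versus growth control, blanks subtracted.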

Staphylococcus aureus [15] = assay: Antibacterial activity against Staphylococcus aureus DSM1104 assessed as reduction in microbial growth preincubated for 60 mins under dark condition followed by 428 nm light irradiation and measured after 20 to 24 hrs by muller hinton broth based dilution assay; type: functional; conditions: DSM1104, light or radiation study, time 21-25 hrs; procedure, shortened: as §6
A549 [16] = assay: Photo index, ratio of EC50 for human A549 cells killed in the absence of light to EC50 for human A549 cells killed after irradiation; type: functional
Procedure, shortened: (§7)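 SRB assay: cells seeded in Opti-MEM with 2.4% FCS, treated 24 h later with 0.3–25.0 μM, medium replaced after 24 h. Duplicate plates were irradiated with blue light (468 nm, 9.3 J/cm²) or green light (519 nm, 30.0 J/cm²), or kept dark, then held 48 h at 37 °C, 5% CO₂. EC50 from Hill fit; photoindex = EC50 dark / EC50 irradiated.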

T-24 [17] = assay: Photo index, ratio of EC50 for human T24 cells killed in the absence of light to EC50 for human T24 cells killed after irradiation; type: functional; procedure, shortened: as §7
A549 [18] = assay: Phototoxicity against human A549 cells assessed as reduction in cell growth preincubated with compound for 24 hrs followed by green light irradiation at 519 nm for 22 mins 23 sec and measured after 48 hrs by SRB assay; type: functional, cell-based; conditions: A549, light or radiation study; procedure, shortened: as §5
Candida albicans [19] = assay: Antifungal activity against Candida albicans 501670 assessed as reduction in microbial growth preincubated for 60 mins under dark condition followed by 478 nm light irradiation and measured after 20 to 24 hrs by RPMI-1640 based dilution assay; conditions: Candida albicans, 501670, light or radiation study
Escherichia coli [20] = assay: Antibacterial activity against Escherichia coli DSM1103 assessed as reduction in microbial growth preincubated for 60 mins under dark condition followed by 428 nm light irradiation and measured after 20 to 24 hrs by muller hinton broth based dilution assay; type: functional; conditions: DSM1103, light or radiation study, time 21-25 hrs; procedure, shortened: as §6
Candida albicans [21] = assay: Antifungal activity against Candida albicans 501670 assessed as reduction in microbial growth preincubated for 60 mins under dark condition followed by 530 nm light irradiation and measured after 20 to 24 hrs by RPMI-1640 based dilution assay; conditions: Candida albicans, 501670, light or radiation study
T-24 [22] = assay: Phototoxicity against human T24 cells assessed as reduction in cell growth preincubated with compound for 24 hrs followed by green light irradiation at 519 nm for 22 mins 23 sec and measured after 48 hrs by SRB assay; type: functional, cell-based; conditions: T-24, light or radiation study; procedure, shortened: as §5
Candida albicans [23] = assay: Antifungal activity against Candida albicans 501670 assessed as reduction in microbial growth preincubated for 60 mins under dark condition followed by 428 nm light irradiation and measured after 20 to 24 hrs by RPMI-1640 based dilution assay; conditions: Candida albicans, 501670, light or radiation study
Staphylococcus aureus [24] = assay: Antibacterial activity against Staphylococcus aureus DSM1104 assessed as reduction in microbial growth preincubated for 60 mins under dark condition followed by 478 nm light irradiation and measured after 20 to 24 hrs by muller hinton broth based dilution assay; type: functional; conditions: DSM1104, light or radiation study, time 21-25 hrs; procedure, shortened: as §6

Row | Structure (SMILES) | EC50 (T-24 [1]) | EC50 (AGS [2]) | EC50 (A549 [3]) | MIC (Candida albicans [4]) | MIC (Staphylococcus aureus [5]) | MIC (Candida albicans [6]) | EC50 (A549 [7]) | EC50 (AGS [8]) | MIC (Escherichia coli [9]) | MIC (Escherichia coli [10]) | MIC (Staphylococcus aureus [11]) | EC50 (T-24 [12]) | other results
1 | Cc1cc(O[C@@H]2O[C@H](CO)[C@@H](O)[C@H](O)[C@H]2O)c2c(c1)C(=O)c1cc(O[C@@H]3O[C@H](CO)[C@@H](O)[C@H](O)[C@H]3O)cc(O)c1C2=O | > 25 µM | > 25 µM | > 25 µM | > 84 µM | > 84 µM | > 84 µM | > 25 µM | > 25 µM | > 84 µM | > 84 µM | > 84 µM | > 25 µM | –
2 | C[C@@H]1[C@H](O)[C@@H](C)/C=C/C=C/C=C/C=C/C=C/C=C/C=C/[C@H](O[C@@H]2O[C@H](C)[C@@H](O)[C@H](N)[C@@H]2O)C[C@@H]2O[C@](O)(C[C@@H](O)C[C@@H](O)[C@H](O)CC[C@@H](O)C[C@@H](O)CC(=O)O[C@H]1C)C[C@H](O)[C@H]2C(=O)O [AMPHOTERICIN B] | – | – | – | – | – | 0.22 µM | – | – | – | – | – | – | –
3 | COc1c(O)c(O)c2c(c1O)C(=O)c1cc(C)cc(O)c1C2=O | 24.7 µM | > 25 µM | > 25 µM | – | – | > 79 µM | > 25 µM | > 25 µM | – | – | > 79 µM | > 25 µM | EC50 (AGS [13]): > 25 µM; MIC (Staphylococcus aureus [14]): 2.37 µM; MIC (Staphylococcus aureus [15]): 39.5 µM; Ratio EC50 (A549 [16]): >1.5; Ratio EC50 (T-24 [17]): 2.1; EC50 (A549 [18]): 16.2 µM; MIC (Candida albicans [19]): 19.7 µM; MIC (Escherichia coli [20]): > 79 µM; MIC (Candida albicans [21]): 39.5 µM; EC50 (T-24 [22]): 11.6 µM; MIC (Candida albicans [23]): 39.5 µM; MIC (Staphylococcus aureus [24]): 4.74 µM
4 | Cc1cc(O[C@@H]2O[C@H](CO)[C@@H](O)[C@H](O)[C@H]2O)c2c(c1)C(=O)c1cc(O)cc(O)c1C2=O | > 25 µM | > 25 µM | > 25 µM | > 115 µM | > 115 µM | > 115 µM | > 25 µM | > 25 µM | > 115 µM | > 115 µM | > 115 µM | > 25 µM | –
5 | O=C(N[C@H](CO)[C@H](O)c1ccc([N+](=O)[O-])cc1)C(Cl)Cl [CHLORAMPHENICOL] | – | – | – | – | – | – | – | – | – | 6.1 µM | – | – | –
6 | CC[C@H]1OC(=O)[C@H](C)[C@@H](O[C@H]2C[C@@](C)(OC)[C@@H](O)[C@H](C)O2)[C@H](C)[C@@H](O[C@@H]2O[C@H](C)C[C@H](N(C)C)[C@H]2O)[C@](C)(O)C[C@@H](C)C(=O)[C@H](C)[C@@H](O)[C@]1(C)O [ERYTHROMYCIN] | – | – | – | – | – | – | – | – | – | – | 1.4 µM | – | –
7 | COc1c(O)c(O)c2c(c1O)C(=O)c1cc(C)cc(O[C@@H]3O[C@H](CO)[C@@H](O)[C@H](O)[C@H]3O)c1C2=O | > 25 µM | > 25 µM | > 25 µM | > 105 µM | > 105 µM | > 105 µM | > 25 µM | > 25 µM | > 105 µM | > 105 µM | > 105 µM | > 25 µM | EC50 (AGS [13]): > 25 µM; EC50 (A549 [18]): > 25 µM; EC50 (T-24 [22]): > 25 µM
